This data set is described as follows: Toxicity liver stage against HepG2, at 10uM. It counts as cell-based. The arrangement: test concentration 10 uM, cell line HepG2-A16-CD81EGFP. The note with it: human, HepG2-A16-CD81EGFP cells; read-out: INHIBITION
The procedure, abridged: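 Uninfected HepG2-A16-CD81EGFP cells, 3 × 10^3 per well, 1536-well, plated on prespotted compound at 10 μM final, parasite-free screening media added to match infected plates; puromycin 10 μM positive, DMSO 0.5% negative; run in parallel with 48 h PbLuc assay at 37 °C, 5% CO2; viability by CellTiter-Glo luminescence, normalized to controls.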
Take `c1cc(-c2ccc(CN3CCC4(CCNCC4)CC3)s2)[nH]n1`: the cytotoxicity at 10 µM was -166%. The result for `O=C(O)C1(Oc2cccc(F)c2)CCN(C2CCOCC2)CC1` reads -7.16%.

As for `CN(C)c1cccc(C(=O)N2CCCc3cc(OC(F)(F)F)ccc32)c1`, the cytotoxicity at 10 µM is -44.4%. On to `CN1CC(=O)N(c2ccccc2)CC12CCN(Cc1nccs1)C2` (stereo unspecified), for which the cytotoxicity at 10 µM was determined as 3.33%.

Turning to `O=S(=O)(C1CC1)N1CCO[C@H]2[C@@H](Oc3cccnc3)CC[C@@H]21`, the cytotoxicity at 10 µM was -5.96%. On to `O=C(c1ccco1)N1CCC2(CCOC2)C1` (stereo unspecified), for which the cytotoxicity at 10 µM is -3.65%.

`CC(C)(C)c1noc(CNc2ccccc2N2CCC(O)CC2)n1`: the cytotoxicity at 10 µM was found to be 0.965%. Turning to `O=C1OCCN1CC(=O)N1C[C@@H]2CC[C@H]1CN(Cc1cscn1)C2`, the cytotoxicity at 10 µM is -5.41%. As to `Cc1cc(=O)n2ncnc2n1CC(O)c1ccccc1` (stereo unspecified), the cytotoxicity at 10 µM was -7.82%. Next, `CN1CCOC(CN(C(=O)CCc2cnn(C)c2)c2nccs2)C1` (stereo unspecified): -10.2%; `CN(C)[C@H]1CN(C(=O)CCCc2ccc(F)cc2)C[C@@H]1C1CC1`: -3.01%. In the case of `CCSc1cc(C(=O)NCc2ccc(C(=O)NC)cc2)ccn1`, the cytotoxicity at 10 µM stood at 32.6%. The result for `COCCN1CC(O)CN(C(=O)c2cccc(C(F)(F)F)c2)CC1=O` (stereo unspecified) reads -3.84%; that for `Cc1nn(C(C)C)c(C)c1NC(=O)Nc1cccnc1N1CCCC1`, -5.79%; that for `N#CC1(C(=O)N2Cc3cc(-c4cc[nH]n4)ccc3C2c2cnco2)CC1` (stereo unspecified), 25.5%. The result for `Cc1cc(C)c(CN2CCCC23Cc2ccccc2CNC3=O)c(C)c1` (stereo unspecified) reads 10.8%. Next, `Cc1ccccc1C(=O)N1C[C@@H]2C(CN(C)CCc3ccccn3)[C@@H]2C1` (stereo partly specified): -54.9%; `N#Cc1ccc(N2CCCC3(CCN(c4cccnc4)CC3)C2)cc1`: 55.5%; `Cc1nc(C(=O)N(C)CC(=O)N(C)C)nn1-c1ccccc1C(C)C`: -6.5%. With `CCN(Cc1ccc2c(c1)OCO2)S(=O)(=O)N(C)C`, the cytotoxicity at 10 µM is -2.97%.

For `NC(=O)c1cn2cc(-c3ccccc3Cl)n(CC3CC3)c(=O)c2n1`, the cytotoxicity at 10 µM is -1.35%. The result for `O=C(COc1ccc(Cl)cc1)Nc1cnc(N2CCOCC2)nc1` reads -8.18%; that for `COCCOc1ncccc1C(=O)N(C)c1nccs1`, -44.1%.

For `CC(NC1(CNC(=O)NC2CC2)CCOCC1)c1ccccc1` (stereo unspecified), the cytotoxicity at 10 µM turned out to be 10.2%. Next, `Cc1ccsc1C(=O)N1C[C@@H]2CN(Cc3ccoc3)CCO[C@@H]2C1`: -1.19%; `CN(C)C[C@H]1OC[C@@H]2CCN(C(=O)c3ccco3)C[C@@H]21`: 4.84%; `Cc1ccc(F)cc1-c1ccc(N)nc1`: -143%. For `CS(=O)(=O)Cc1nc(CN2CCC(C(F)(F)F)CC2)cs1`, the cytotoxicity at 10 µM is -10.9%. The result for `CS(=O)(=O)N1CCCC(Cc2cnc(Br)cn2)CC1` (stereo unspecified) reads -2.46%.

In the case of `COc1cccc(Cn2cc(C3=CCN(CC(=O)N(C)C)CC3)cn2)c1`, the cytotoxicity at 10 µM is -13.1%. Turning to `O=C1CCN(CCS(=O)(=O)c2ccc(Cl)cc2)CCN1`, the cytotoxicity at 10 µM is -8.48%. Next, `CC(=O)NC(C)(C)C(=O)Nc1ncc(Cc2ccc(C)c(F)c2)s1`: 0.987%; `CCn1cncc1C1CC(=O)Nc2c1c(C)nn2-c1ccc(C)cc1` (stereo unspecified): -8.23%; `CCCS(=O)(=O)N1C[C@@H]2COC[C@@H](Cc3nc(C)no3)[C@@H]2C1`: 6.34%.

On to `Cc1cccc(CS(=O)(=O)NCC(O)Cc2ccccc2)c1` (stereo unspecified), for which the cytotoxicity at 10 µM was -19.5%.

With `CC(O)CN1CCN(Cc2csc(-c3cnn(C)c3)n2)CC1` (stereo unspecified), the cytotoxicity at 10 µM is -4.1%. The result for `C1CCN(CCOC2CCNCC2)CC1` reads 6.88%; that for `CC(C1CC1)N(C)Cc1nnc(-c2ccc(Br)s2)o1` (stereo unspecified), -11.2%. Next, `CNS(=O)(=O)CCCN1CCN(C(C)c2cccnc2)CC1` (stereo unspecified): -10.7%; `Cc1csc(NC(=O)C(C)Oc2ccc3c(c2)OCO3)n1` (stereo unspecified): 8.06%. The result for `Cc1cccc(-c2nc(CN3CCc4cnc(C)nc4C3)no2)c1` reads -8.42%; that for `CC(C)Cn1cc2nc(N3CCCC(C)C3)[nH]cc-2c1=O` (stereo unspecified), 2.22%; that for `Cn1cc(CC2CC(=O)N(Cc3ccccc3OC(F)F)C2=O)cn1` (stereo unspecified), 2.21%. As to `CS(=O)(=O)N1CCC2(CCN(Cc3nccs3)CC2)CC1`, the cytotoxicity at 10 µM stood at 8.28%. For `CCN(CC)C(=O)CNC(=O)c1cnc(-c2ccccc2)nc1`, the cytotoxicity at 10 µM was found to be 12.7%. For the molecule `O=C1CCC[C@]2(CN(S(=O)(=O)N3CCCCC3)C[C@H]2c2cccnc2)N1`, the cytotoxicity at 10 µM is -0.217%. The result for `CN(Cc1ccsc1)C(=O)c1cccc(S(=O)(=O)NCC2CCCO2)c1` (stereo unspecified) reads -13.8%; that for `CC1=N[C@@]2(CC[C@@H]3CN(S(=O)(=O)CC(C)C)C[C@@H]32)C(=O)N1CC1CC1`, -66.6%; that for `OC1CCN(Cc2c(C3CCCNC3)[nH]c3ncccc23)CC1` (stereo unspecified), -0.542%. Next, `O=C(CCCn1cncn1)N1CCCC1c1nc(-c2ccccc2)no1` (stereo unspecified): 0.997%; `Cc1cc(CC(=O)N2CCN(CC(C)C)[C@@H]3CS(=O)(=O)C[C@@H]32)ccc1F`: -2.22%. In the case of `Oc1cccc(CNCC2CCCO2)c1` (stereo unspecified), the cytotoxicity at 10 µM is -1.37%. Next, `O=C(c1ccc(Cl)cc1)N1CC2(CCNC2)OCc2ccccc21` (stereo unspecified): 9.9%; `CN1C(=O)CC2(CCN(S(=O)(=O)c3cccs3)CC2)c2ccccc21`: 1.86%. Next, `OC[C@@H]1[C@@H](c2ccccc2)CN2CCN(c3ccccn3)C[C@H]12`: -0.53%.

On to `CCN(Cc1ccc(C)o1)C(=O)C(C)n1ccnc1C(C)C` (stereo unspecified), for which the cytotoxicity at 10 µM is 7.66%.

Regarding `CCc1nc(C(=O)N2CCOCC2CC(=O)c2ccccc2)c[nH]1` (stereo unspecified), the cytotoxicity at 10 µM was -0.613%.

For `Cc1cn2c(n1)CCC(NC(=O)CCCn1cncn1)C2` (stereo unspecified), the cytotoxicity at 10 µM is -9.12%. Next, `Cn1cnc(S(=O)(=O)NCCCN2CCCCCC2=O)c1Cl`: -15.6%; `O=C(Nc1cnccn1)[C@@H]1C[C@H]2OCC[C@H]2N(c2ncc(F)cn2)C1`: 8.12%. Next, `c1ccc(Cc2nnc(CN3CCCC3Cn3cccn3)o2)cc1` (stereo unspecified): -11.7%. With `COc1nc(C)ccc1CNC(=O)NC(C)Cc1c(C)nn(C)c1C` (stereo unspecified), the cytotoxicity at 10 µM amounted to 8.37%. Next, `COCc1ccc(C(=O)NS(=O)(=O)c2ccc3c(c2)CCC(=O)N3)cc1`: -1.89%; `c1cc(CN2CCC(c3nnc4n3CCCCC4)CC2)c2c(c1)OCO2`: -3.14%; `Cc1cc(C(C)NCCN2CCC(N(C)C)CC2)c(C)s1` (stereo unspecified): -0.85%. Next, `NC(=O)c1ccccc1Oc1cccc(C2CCCNC2)n1` (stereo unspecified): 5.19%. The result for `COC(=O)CNC(=O)c1scnc1C` reads 7.71%; that for `Cn1ncc2c(NCCOc3ccc(F)cc3)nc(C3CCCC3)nc21`, 6.1%; that for `CC(O)CN1CCC(CNCc2ccccc2F)CC1` (stereo unspecified), -11.4%. Take `CC[C@H]1COCCN1C(=O)CCCn1nnc(-c2ccc(F)cc2)n1`: the cytotoxicity at 10 µM stood at 13.4%. Next, `COc1ccc(-n2ncc(C(C)NCc3cnc(SC)nc3)c2C)cc1` (stereo unspecified): 0.423%. Next, `O=C1CCN(Cc2cnc3c(-c4ccccc4)cnn3c2)CCN1`: 11%; `Cc1csc(C(Cc2ccsc2)NC(=O)Cn2cccnc2=O)n1` (stereo unspecified): -22.2%. Next, `CCc1ccccc1Nc1noc2c1CN(C(=O)C1CCCO1)CC2` (stereo unspecified): -9.9%. As for `CN(C)c1nc2c(c(N3CCCC3)n1)CCN(C(=O)c1ccc[nH]1)CC2`, the cytotoxicity at 10 µM was 7.81%.

As to `NC(=O)c1ccc(CNC(=O)NCc2cc[nH]n2)cc1`, the cytotoxicity at 10 µM stood at 12.3%. The result for `Cn1nc(C2CN(S(C)(=O)=O)C2)c2nccnc21` reads -13.2%; that for `O=C(N1CCCC1)N1CCOCC2(CCN(Cc3cccs3)C2)C1` (stereo unspecified), -3.85%; that for `Cc1cccc(C(C)(C)CNc2cn[nH]c(=O)c2Cl)c1`, 23.3%. The result for `NC(=O)CN1CCCN(C(=O)Cc2ccc(F)c(Br)c2)CC1` reads 0.361%; that for `CC(CNC(=O)OC(C)(C)C)N(C)C(=O)COc1ccccc1C#N` (stereo unspecified), 1.39%. The result for `COCCN(Cc1ccco1)Cc1nc(-c2ccccc2)no1` reads 6.4%; that for `CN(Cc1ccco1)C(=O)CN1C(=O)c2cc(Cl)c(Cl)cc2C1=O`, 1.11%. For the molecule `O=C(c1ccc(O)nc1)N1Cc2ccccc2OC2(CCOCC2)C1`, the cytotoxicity at 10 µM was -44.2%. In the case of `Cc1ncnc2c1CCN(Cc1ccccn1)CC2`, the cytotoxicity at 10 µM is -10.4%. Next, `CCCN(CC(=O)NC)C(=O)c1ccc(-c2nc(C)cs2)cc1`: -20.8%. Next, `CSc1ccccc1-n1ccnc1-c1cn(C2CCNCC2)nn1`: -0.67%; `CC(C)CNC(=O)c1sccc1-n1cnnn1`: 0.00426%; `CCN(Cc1ccc(O)c(C(=O)O)c1)CC1CCCO1` (stereo unspecified): 3.9%.

With `O=C(CC1CC1)NCc1cn2c(n1)CN(Cc1nccs1)CC2`, the cytotoxicity at 10 µM is -74.1%. Next, `CCc1cnc(NCCS(=O)(=O)N(C)C)nc1`: -10.2%; `COC(C)c1noc(CN2CCCNCC2)n1` (stereo unspecified): 5.6%. Next, `CC(C)n1cnnc1CN(C)C(=O)c1cnn2ccccc12`: 1.31%; `Cc1cccc(NC(=O)Nc2c[nH]c(=O)[nH]c2=O)c1C`: 8.2%. The result for `CCN1CCC(CC(=O)NCc2cc(C)nn2C)CC1` reads -14.5%. As to `COCC1CCN(C(=O)c2cn(Cc3ccccc3F)nn2)CC1`, the cytotoxicity at 10 µM was determined as 1.89%.

The record behind these values is ChEMBL document CHEMBL4513216, “Probing the Open Global Health Chemical Diversity Library for Multistage-Active Starting Points for Next-Generation Antimalarials” (ACS Infect Dis, 2020).
